According to ChEMBL document CHEMBL4819066, “Repurposing primaquine as a polyamine conjugate to become an antibiotic adjuvant” (Bioorg Med Chem, 2021):

Key:
[1] = tested on: Staphylococcus aureus; assay: Antibacterial activity against methicillin-resistant Staphylococcus aureus ATCC 43300 assessed as reduction in microbial growth after 18 hrs by resazurin dye based assay; type: functional
Method in brief: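 Overnight culture at 37 °C, diluted 40-fold in MHB and grown 1.5-2 h to mid-log. Inoculum 5 × 10^5 CFU/mL. Two-fold serial dilutions, final 0.008-32 µg/mL, in duplicate. […] Vancomycin served as the Gram-positive standard.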

[2] = tested on: Pseudomonas aeruginosa; assay: Antibacterial activity against Pseudomonas aeruginosa ATCC 27853 assessed as reduction in microbial growth after 18 hrs by resazurin dye based assay; type: functional
Method in brief: (§1)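 Bacteria grown overnight at 37 °C in LB, NB or MHB, diluted 40-fold into MHB and grown 1.5-2 h to mid-log phase. Inoculum 5 × 10^5 CFU/mL (final), 2-fold serial dilutions, final range 0.008-32 µg/mL, in duplicate. […] Colistin as positive control, Z'-factor >0.4 for plate QC.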

[3] = tested on: Escherichia coli; assay: Antibacterial activity against Escherichia coli ATCC 25922 assessed as reduction in microbial growth after 18 hrs by resazurin dye based assay; type: functional; method in brief: as §1
[4] = tested on: Klebsiella pneumoniae; assay: Antibacterial activity against Klebsiella pneumoniae ATCC 700603 assessed as reduction in microbial growth after 18 hrs by resazurin dye based assay; type: functional; method in brief: as §1
[5] = tested on: Acinetobacter baumannii; assay: Antibacterial activity against Acinetobacter baumannii ATCC 19606 assessed as reduction in microbial growth after 18 hrs by resazurin dye based assay; type: functional; conditions: ATCC 19606 = CIP 70.34 = JCM 6841; method in brief: as §1
[6] = tested on: Cryptococcus neoformans; assay: Antifungal activity against Cryptococcus neoformans ATCC 208821 assessed as reduction in microbial growth after 36 hrs by resazurin dye based assay; type: functional
Method in brief: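 Yeast grown 3 days on YPD agar at 30 °C and diluted in YNB broth to 2.5 × 10^3 CFU/mL. Compounds at 0.008-32 µg/mL final, 2-fold dilutions, in duplicate. After 36 h at 35 °C without shaking, resazurin added at 0.006% final for a further 3 h; MIC read as absorbance at OD570-600. Fluconazole as positive control.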

[7] = tested on: Pseudomonas aeruginosa; assay: Potentiation of doxycycline-induced antibacterial activity against Pseudomonas aeruginosa ATCC 27853 assessed as complete reduction in visible microbial growth after 18 hrs in presence of 4.5 uM doxycycline by two fold serial dilution method; type: functional
Method in brief: (§2)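 Adjuvant test by broth dilution: inoculum 5 × 10^5 CFU in 200 µL MHB. Two-fold serial dilutions of each derivative were given with doxycycline fixed at 2 µg/mL. After 18 h at 37 °C, the value recorded was the lowest adjuvant concentration giving complete absence of visible growth. Three independent repeats.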

[8] = Hemolytic activity in rat RBC incubated for 1 hr by Neubauer haemocytometric analysis; type: ADME, cell-based, Erythrocyte; conditions: red blood cells (erythrocytes)
[9] = tested on: L6; assay: Cytotoxicity against rat L6 cells assessed as reduction in cell viability at 0.123 to 90 ug/ml measured after 72 hrs by Alamar blue based inverted microscopy analysis; conditions: l6, 72 h, dose 0.123-90 µg/ml
Method in brief: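 Rat skeletal myoblast L6 cells, 4 × 10^4 per well, in RPMI 1640 with L-glutamine and 10% FBS. Seven 3-fold dilutions were tested, 90 to 0.123 µg/mL, for 72 h. Alamar Blue added for 2 h, and fluorescence read at ex 536/em 588 nm. Podophyllotoxin served as reference drug.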

[10] = tested on: HEK293; assay: Cytotoxicity against human HEK293 cells assessed as reduction in cell viability measured after 20 hrs by resazurin based Neubauer haemocytometric analysis; conditions: hek293, 20 h
Method in brief: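 HEK293 cells plated at 5,000 cells/well in DMEM with 10% FBS onto pre-dispensed compound and incubated 20 h at 37 °C, 5% CO2. Resazurin then added at 100 µM final for 3 h; fluorescence read at ex 560/em 590. Signal normalized to 74 µg/mL tamoxifen (0%) and untreated growth (100%). CC50 obtained from dose-response fit.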

[11] = tested on: Candida albicans; assay: Antifungal activity against Candida albicans ATCC 90028 assessed as reduction in microbial growth after 36 hrs by absorbance at OD530; conditions: ATCC 90028, 36 h
[12] = tested on: Escherichia coli; assay: Potentiation of doxycycline-induced antibacterial activity against Escherichia coli ATCC 25922 assessed as complete reduction in visible microbial growth after 18 hrs in presence of 4.5 uM doxycycline by two fold serial dilution method; type: functional; method in brief: as §2
[13] = tested on: Klebsiella pneumoniae; assay: Potentiation of doxycycline-induced antibacterial activity against Klebsiella pneumoniae ATCC 700603 assessed as complete reduction in visible microbial growth after 18 hrs in presence of 4.5 uM doxycycline by two fold serial dilution method; type: functional
[14] = tested on: Acinetobacter baumannii; assay: Potentiation of doxycycline-induced antibacterial activity against Acinetobacter baumannii AYE assessed as complete reduction in visible microbial growth after 18 hrs in presence of 4.5 uM doxycycline by two fold serial dilution method; type: functional; method in brief: as §2
[15] = tested on: Erythrocyte; assay: Hemolytic activity in human Erythrocyte incubated for 1 hr by Neubauer haemocytometric analysis; type: ADME, cell-based
Method in brief: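 Human whole blood washed three times in 0.9% NaCl and resuspended at 0.5 × 10^8 cells/mL (haemocytometer count). Cells added to compound plates, shaken 10 min, then incubated 1 h at 37 °C. After centrifugation at 1,000g for 10 min, supernatant absorbance read at OD405. HC10/HC50 obtained by sigmoidal fit against log concentration.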

Compound	MIC [1]	MIC [2]	MIC [3]	MIC [4]	MIC [5]	MIC [6]	MIC [7]	HC50 at 1 h [8]	Activity [9]	Activity [10]	MIC [11]	MIC [12]	MIC [13]	MIC [14]	Activity [15]
O=C(CCC(=O)Nc1cccc2cccnc12)NCCCNCCCCCCCCCCNCCCNC(=O)CCC(=O)Nc1cccc2cccnc12.O=C(O)C(F)(F)F.O=C(O)C(F)(F)F	33.1 µM	> 33.1 µM	> 33.1 µM	> 33.1 µM	> 33.1 µM	> 33.1 µM	100 µM	30.5 µM	Non-Toxic	Non-Toxic	> 33.1 µM				
COc1cc(NC(C)CCCNC(=O)CCC(=O)NCCCNCCCCNCCCNC(=O)CCC(=O)NCCCC(C)Nc2cc(OC)cc3cccnc23)c2ncccc2c1.O=C(O)C(F)(F)F.O=C(O)C(F)(F)F (stereo not given)	> 33.4 µM	> 33.4 µM	> 33.4 µM	> 33.4 µM	> 33.4 µM	33.4 µM	6.25 µM		Non-Toxic	Non-Toxic	> 33.4 µM	50 µM	> 200 µM	> 200 µM	Non-Toxic
